{"source": "paper PMC10079166", "about": "(Journal of medicinal chemistry, 2019)", "key": {"[1]": {"system": "mechanical and thermal hyperalgesia", "details": "intrathecal (spinal cord) injection, rats; cited from earlier work"}, "[2]": {"system": "mechanical and thermal hyperalgesia", "details": "intrathecal (spinal cord) injection, mice; cited from earlier work"}, "mouse MRGPRC11 [3]": {"molecular_target": "T1, mouse MRGPRC11 (Mus musculus, UniProt Q8CIP3)", "T1 sequence (Q8CIP3 1-322)": "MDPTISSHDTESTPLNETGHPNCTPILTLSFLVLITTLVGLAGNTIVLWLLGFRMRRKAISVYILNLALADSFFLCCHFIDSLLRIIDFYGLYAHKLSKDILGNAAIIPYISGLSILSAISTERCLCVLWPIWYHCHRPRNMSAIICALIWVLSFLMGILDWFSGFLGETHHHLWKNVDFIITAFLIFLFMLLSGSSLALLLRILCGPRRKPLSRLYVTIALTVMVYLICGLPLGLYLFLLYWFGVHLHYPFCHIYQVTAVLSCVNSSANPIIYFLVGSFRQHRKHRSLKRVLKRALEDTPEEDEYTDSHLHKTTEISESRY", "details": "cited from earlier work"}, "human MRGPRX1 [4]": {"molecular_target": "T2, human MRGPRX1 (Homo sapiens, UniProt Q96LB2)", "T2 sequence (Q96LB2 whole entry)": "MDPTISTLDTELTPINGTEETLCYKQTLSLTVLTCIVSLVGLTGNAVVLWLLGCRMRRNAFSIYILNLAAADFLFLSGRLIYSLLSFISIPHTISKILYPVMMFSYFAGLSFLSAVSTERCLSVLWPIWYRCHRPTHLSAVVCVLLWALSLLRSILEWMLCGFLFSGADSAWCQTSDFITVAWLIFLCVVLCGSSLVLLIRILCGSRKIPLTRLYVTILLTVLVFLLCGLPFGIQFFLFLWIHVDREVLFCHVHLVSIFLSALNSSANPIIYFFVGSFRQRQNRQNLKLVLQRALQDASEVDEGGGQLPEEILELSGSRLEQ", "details": "cited from earlier work"}, "rat MRGPRC": {"system": "rat MRGPRC", "details": "cited from earlier work"}, "[5]": {"system": "HVA Ca2+ currents in human MRGPRX1-expressing DRG neurons", "format": "cell-based, mouse", "details": "DRG neurons from MrgprX1 mice"}, "human MRGPRX1 [6]": {"molecular_target": "T2, human MRGPRX1", "format": "cell-based", "details": "for agonist type at human MRGPRX1: HTS hits, FLIPR calcium 4 Assay Kit; for ligand efficiency (LE): human MRGPRX1 agonists; for fold decrease in agonist potency as compared to 5a: relative to 5a; for agonist activity at MRGPRX1: at concentrations up to 100 μM", "how_it_was_run": "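HEK293 cells stably expressing human MrgprX1 were plated at 25,000 cells/well and grown 2 days. They were loaded with 2 μM Fluo 4AM and 1% Trypan Red in HBSS for 50 min at 37°C, then equilibrated 10 min at room temperature. Serial dilutions in HBSS were added, with BAM 8–22 as positive and HBSS as negative control. FLIPR imaging ran 2 min; read-out was maximum minus minimum fluorescence.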"}, "neuropathic pain": {"system": "neuropathic pain", "details": "rodent models of neuropathic pain; cited from earlier work"}, "[7]": {"system": "δ-, μ- and κ-opioid receptors", "assay": "Selectivity of MRGPRX1 agonists over opioid receptors", "format": "binding", "details": "MRGPRX1 versus δ-"}, "[8]": {"assay": "Metabolic stability in mouse liver microsomes", "format": "in vitro ADME"}, "mouse MRGPRC11 [9]": {"molecular_target": "T1, mouse MRGPRC11", "assay": "Agonist activity at mouse MRGPRC11", "format": "cell-based", "details": "even at concentration of 40 μM"}}, "note": "“Also recorded” adds a separate entry of the source. Like-named read-outs stand apart in the source and are kept apart here. Non-standard residues stand in square brackets, D forms with d. Residues, ends and D or L forms follow the SMILES beside them. dPhe(4-guanidino) = N=C(N)Nc1ccc(C[C@@H](N)C(=O)O)cc1", "data": [{"compound": "BAM8-22", "values": [{"measurement": "effect on mechanical and thermal hyperalgesia", "setting": "[1]", "value": "attenuate both mechanical and thermal hyperalgesia"}, {"measurement": "effect on mechanical and thermal hyperalgesia", "setting": "[2]", "value": "attenuate both mechanical and thermal hyperalgesia"}, {"measurement": "agonist activity at mouse MRGPRC11", "setting": "mouse MRGPRC11 [3]", "value": "full agonist activity"}, {"measurement": "agonist activity at human MRGPRX1", "setting": "human MRGPRX1 [4]", "value": "full agonist activity"}, {"measurement": "agonist activity at rat MRGPRC", "setting": "rat MRGPRC", "value": "full agonist activity"}, {"measurement": "inhibitory effect on HVA Ca2+ currents", "setting": "[5]; bath application of 5 μM", "value": "inhibited HVA Ca^2+ currents"}]}, {"compound": "CCCCS(=O)(=O)Nc1cc(C)ccc1Oc1ccc(C(=N)N)cc1", "note": "[Compound 11a, 4-(2-(Butylsulfonamido)-4-methylphenoxy)benzimidamide]", "values": [{"measurement": "agonist type at human MRGPRX1", "setting": "human MRGPRX1 [6]", "value": "full agonists"}, {"measurement": "ligand efficiency (LE)", "setting": "human MRGPRX1 [6]", "value": "0.32–0.33"}]}, {"compound": "COc1cc(CNc2cccc(C(=N)N)c2)ccc1OCc1ccccc1", "note": "[Compound 5b, 3-(4-(Benzyloxy)-3-methoxybenzylamino)benzimidamide]", "values": [{"measurement": "fold decrease in agonist potency as compared to 5a", "setting": "human MRGPRX1 [6]", "value": 6, "unit": "fold"}]}, {"compound": "COc1ccccc1S(=O)(=O)Nc1ccc(C)cc1Oc1ccc2sc(N)nc2c1", "note": "[Compound 19, N-(2-(2-Aminobenzo[d]thiazol-5-yloxy)-4-methylphenyl)-2-methoxybenzenesulfonamide]", "values": [{"measurement": "agonist activity at MRGPRX1", "setting": "human MRGPRX1 [6]", "value": "negligible agonist activity; also recorded: no agonist activity"}]}, {"compound": "NC(=O)[C@H](Cc1ccccc1)NC(=O)[C@H](N)Cc1ccc(N=C(N)N)cc1", "note": "[JHU-58] (H-[dPhe(4-guanidino)]-Phe-NH2)", "values": [{"measurement": "analgesic effects", "setting": "neuropathic pain", "value": "exhibits analgesic effects"}, {"measurement": "agonist activity at mouse MRGPRC11", "setting": "mouse MRGPRC11 [3]", "value": "full agonist activity"}, {"measurement": "agonist activity at human MRGPRX1", "setting": "human MRGPRX1 [4]; introduction", "value": "negligible agonist activity"}, {"measurement": "agonist activity at rat MRGPRC", "setting": "rat MRGPRC", "value": "full agonist activity"}]}, {"compound": "COc1cc(CNc2ccccc2C(=N)N)ccc1OCc1ccccc1", "note": "[Compound 5c, 2-(4-(Benzyloxy)-3-methoxybenzylamino)benzimidamide]", "values": [{"measurement": "agonist activity at MRGPRX1", "setting": "human MRGPRX1 [6]", "value": "negligible agonist activity"}, {"measurement": "fold decrease in agonist potency as compared to 5a", "setting": "human MRGPRX1 [6]", "value": "> 100", "unit": "fold"}, {"measurement": "inhibitory effect on HVA Ca2+ currents", "setting": "[5]; bath application of 10 μM", "value": "no inhibitory effects"}]}, {"compound": "COc1cc(CNc2ccc(C(=N)N)cc2)ccc1OCc1ccccc1", "note": "[Compound 5a, 4-(4-(Benzyloxy)-3-methoxybenzylamino)benzimidamide]", "values": [{"measurement": "agonist type at human MRGPRX1", "setting": "human MRGPRX1 [6]", "value": "full agonists"}, {"measurement": "ligand efficiency (LE)", "setting": "human MRGPRX1 [6]", "value": "0.32–0.33"}, {"measurement": "inhibitory effect on HVA Ca2+ currents", "setting": "[5]; bath application of 10 μM", "value": "inhibited HVA Ca^2+ currents"}]}, {"compound": "COc1cc(CNc2ccc(C(=N)N)cc2)ccc1OCc1cccnc1", "note": "[Compound 5d, 4-(3-Methoxy-4-(pyridin-3-ylmethoxy)benzylamino)benzimidamide]", "values": [{"measurement": "fold decrease in agonist potency as compared to 5a", "setting": "human MRGPRX1 [6]", "value": 10, "unit": "fold"}]}, {"compound": "COc1ccccc1S(=O)(=O)Nc1ccc(C)cc1Oc1ccc2c(N)nccc2c1", "note": "[Compound 16, N-(2-(1-Aminoisoquinolin-6-yloxy)-4-methylphenyl)-2-methoxybenzenesulfonamide]", "values": [{"measurement": "selectivity over all three opioid receptors", "setting": "[7]", "value": "≥ 50", "unit": "fold"}, {"measurement": "half-life", "setting": "[8]", "value": "< 15", "unit": "min"}, {"measurement": "activity against mouse MRGPRC11", "setting": "mouse MRGPRC11 [9]", "value": "inactive"}]}]}
